An excerpt weighted towards active compounds, which were near 0.99% of everything screened.
TLR9-MyD88 block: blocks human TLR9 binding to MyD88 | inhibition, % at 4.98 µM | CHO BLA complementation TLR9-MyD88, CCF4 FRET ratio | Q9NR96+Q99836 | 0.21% of 340,000 active | AID 504734;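 active = inhibition above the mean over all tested compounds plus 3 SD, cut at about 21% in these data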;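 also: 0% = DMSO only wells and 100% = clavulanate BLA inhibitor control wells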
MT1-MMP act inh: inhibitors of human MT1-MMP activation. P50281. HT1080 RFP-PRO-GFP cells, GFP/RFP ratio fluorescence, overnight; percent of plate control window, DMSO zero. GFP/RFP ratio change, % at 20 µM. 0.061% of 360,000 active. AID 651647;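 active = GFP/RFP ratio change of at least 30% with cell ATP level not reduced by more than half and red fluorescence within 50% of control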
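Assay system: HT1080 RFP-PRO-GFP cells. Benchmarks: DMSO vehicle wells and RFP-L50D-GFP reporter cell wells. Times: overnight cell settling, then overnight compound exposure, 37 °C, 5% CO2. Compound: 20 µM single dose, 1% DMSO. Read-out basis: GFP/RFP fluorescence ratio.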
NOD2 RIPK2 PPI: blocks binding of human NOD2 to RIPK2 | CHO BLA complementation NOD2-RIPK2, CCF4 ratio | inhibition, % at 4.98 µM | 0.38% of 360,000 active | AID 624267; in the data active = inhibition above about 21%;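 also: 0% = vehicle only and 100% = reference blocker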
TLR4 MyD88 comp: inhibitors of human TLR4-MyD88 binding | AID 861 | inhibition, % at 8.4 µM | 0.18% of 200,000 active | O00206+Q99836 | HeLa CL3-4 TLR4/MyD88 BLA complementation, FRET ratio; in the data active = inhibition above about 25%;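 also: 0% = vehicle and 100% = reference inhibitor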
SKN-1 inh: C. elegans SKN-1 inhibition; inhibition, % at 21.8 µM; 0.49% of 360,000 active; C. elegans VP596 Pgst-4::GFP/RFP ratio, acrylamide-induced, 24 h;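 active = interference check ratio from 0.5 to 1.5 plus GFP to RFP signal ratio inhibition reaching or exceeding a fixed threshold, cut at about 30% in these data, passing the limit was not always enough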
The depositor's hits bear a star; / = not tested or not shown.

SMILES | TLR9-MyD88 block | MT1-MMP act inh | NOD2 RIPK2 PPI | TLR4 MyD88 comp | SKN-1 inh
Cc1[nH]c2ccccc2c1N=Nc1ccc(F)cc1 | 4 | -2 | 3 | -5 | 87*
CC(C)(C)CC(=O)NC(=S)N1CCCCCC1 | 6 | 2 | -18 | 21 | 81*
CCSc1ncnc2c1oc1ccccc12 | 13 | 4 | -3 | -13 | 4
CCC1=C(NCc2ccccc2)COC1=O | 7 | 3 | -4 | / | -9
NC(=O)C1CCN(C(=O)c2ccc(-c3ccccc3Cl)o2)CC1 | 3 | -2 | 3 | / | 11
O=C(C[C@H]1C[C@H](C(=O)N2CCOCC2)[C@@]2(CCC3CCCC3)c3[nH]c4cc(-c5ccco5)ccc4c3CCN2C1=O)NCc1ccco1 | -3 | -24 | -2 | / | 36*
Cc1cc(O)cc(=O)n1Cc1ccccc1 | -9 | 0 | 10 | / | -13
CN(C)c1ccc(/C=C/c2cc[n+]([O-])cc2)cc1 | / | / | / | 7 | /
O=C(CS(=O)(=O)c1ccccc1)N1CCN(c2ccccc2)CC1 | 1 | 0 | -10 | / | 20
O=C(Nc1ccc2oc(-c3cccnc3)nc2c1)c1cccnc1 | -1 | -1 | -3 | 7 | 12
Fc1ccc(OCc2nc(-c3cccs3)no2)cc1 | 10 | 3 | 7 | -11 | 39*
COc1ccccc1-c1noc2c1C(=O)N(Cc1cn(-c3ccccc3)nn1)CC2 | / | 1 | -4 | / | -12
FCCCOc1ccc(-c2ccnc(-c3ccccc3)n2)cc1 | -3 | 9 | -5 | 2 | 57*
Cc1cccc(C#Cc2ccccc2)n1 | -5 | 0 | -5 | / | 46*
CCCCCCSc1ccc(-c2nc3cnccn3c2NC2CCCCC2)cc1 | / | -8 | -5 | / | 16
C#CCOCCOCCOCCNc1nc(N2CCN(C(=O)CCCCCCCCCCNC(=O)[C@H](CO)n3cc(CCCSC)nn3)CC2)nc(N2CCN(C(=O)CCCCCCCCCCNC(=O)[C@H](CCCN=C(N)N)n3cc(C[C@@H](C)CC)nn3)CC2)n1 | 7 | 12 | 21* | / | -22
CC1=NOC(=O)/C1=C/c1ccc(-c2ccc(Cl)cc2)o1 | 6 | -6 | -3 | 17 | 37*
O=C(NCc1cccc(C(F)(F)F)c1)C1CCCN(c2cnccn2)C1 (stereo not drawn) | -2 | -6 | 12 | / | 5
CN(C)c1ccc(N=Nc2nc3ccccc3n2C)cc1 | 1 | 20 | -3 | / | 62*
CCN(CC)c1ccc2c(C)c(Cl)c(=O)oc2c1 | 8 | 1 | 15 | 16 | 8
NC(=O)C1CCCN(C(=O)NC2CCCCC2)C1 (stereo not drawn) | 8 | 1 | -6 | -4 | 40*
CC1(C(=O)Nc2ccc(Cl)c(Cl)c2)CCN1Cc1cc2ccccc2o1 (stereo not drawn) | / | 0 | -7 | / | 3
Cc1cc2cc(CNC(=S)Nc3ccc(OC(F)(F)F)cc3)ccc2n1C | -3 | 50 | -12 | -2 | 57*
CC(C)N(C)c1ncnc2c1ncn2[C@H]1CN(C2CCCC2)C[C@@H](CO)O1 | / | -1 | 11 | / | 11
O=C(Nc1cccc(Cl)c1)c1ccccc1 | -5 | -1 | -8 | / | 4
SMILES | TLR9-MyD88 block | MT1-MMP act inh | NOD2 RIPK2 PPI | TLR4 MyD88 comp | SKN-1 inh
C=CCN1C(=O)C(=O)N(Cc2nc3ccccc3s2)C1=O | 6 | 0 | -7 | / | 48*
COc1ccccc1[C@H]1C(c2cccc(Cl)c2)=NN(c2ccccc2)[C@@H]1CO | 1 | 3 | 37* | / | 4
COc1ccccc1C(=O)NCCC(=O)N1CCN(S(=O)(=O)c2ccccc2C(F)(F)F)CC1 | 0 | -3 | 0 | / | 2
COC(=O)C1=C(CN2CCSCC2)NC(=O)NC1c1cc(C)ccc1C (stereo not drawn) | 6 | 1 | 2 | 8 | 37*
C#CCOCCOCCOCCNc1nc(N2CCN(C(=O)CCCCCCCCCCNC(=O)[C@H](CO)n3cc(CCCSC)nn3)CC2)nc(N2CCN(C(=O)CCCCCCCCCCNC(=O)[C@H](CCCCN)n3cc(CCO)nn3)CC2)n1 | -5 | -2 | 7 | / | -13
S=C(NCc1ccco1)N1CCC(c2nc3ccccc3o2)CC1 | 6 | 1 | -8 | 4 | 5
Oc1c(/C=C/C=C/C=Nc2ccccc2)sc(=S)n1Cc1ccccc1 | / | 15 | 3 | / | 14
C#CCOCCOCCOCCNc1nc(N2CCN(C(=O)CCCCCCCCCCNC(=O)[C@H]([C@@H](C)CC)n3cc(CCCCCN)nn3)CC2)nc(N2CCN(C(=O)CCCCCCCCCCNC(=O)[C@H]([C@@H](C)CC)n3cc(CCCCN=C(N)N)nn3)CC2)n1 | 75* | 6 | 69* | / | -1
CC(C)CC(C(=O)Oc1ccc2c3c(c(=O)oc2c1)CCC3)N1C(=O)c2ccccc2C1=O (stereo not drawn) | 2 | 0 | 4 | 4 | 35*
CC(C)CCNC(=O)NC(=O)COc1ccccc1C#N | 5 | 10 | 3 | -7 | 38*
COc1cc(/C=N/N2C(=O)CSC2=S)cc(Br)c1O | -14 | -43 | -4 | -8 | 43*
CC12CCC(C(=O)Nc3ccc(Br)cn3)(OC1=O)C2(C)C (stereo not drawn) | / | 5 | -5 | / | 4
CCN(CC)c1ccc(C=C2C(=O)OC3(CCCCC3)OC2=O)cc1 | 5 | 1 | -5 | 3 | 33
O=S(=O)(c1cccc2c(S(=O)(=O)N3CCCC3)cccc12)N1CCCC1 | -2 | -2 | -9 | 0 | 36*
CC(C)c1cc(=O)oc2c3c4c(cc12)CCCN4CCC3 | 1 | -48 | 7 | 6 | 11
Cc1cccc(NC(=O)c2cc([N+](=O)[O-])ccc2Cl)c1O | 3 | -2 | -1 | -10 | 19
Cc1ccc(S(=O)(=O)Cn2nnnc2C(C(C)C)N2CCC(C(N)=O)CC2)cc1 (stereo not drawn) | 1 | 3 | -2 | / | 5
CSc1ccccc1OCc1cc(C(=O)N2CCC[C@H]2C(N)=O)no1 | -3 | -1 | 2 | / | -1
COc1ccc(S(=O)(=O)Nc2ccccn2)cc1 | 5 | 3 | -10 | / | 15
O=C(C[n+]1ccccc1)N1CCCc2ccccc21 | 5 | 4 | -8 | -6 | 0

Screening results deposited in PubChem BioAssay by several laboratories.
